pIC50: −log10 of the molar value. One block for each compound: values may come before it. Calls of active or inactive are those of the source.
What was measured:
[1] = Ratio of drug level in brain to plasma in rat at 10 mg/kg, po; format: ADME, organism-based; set-up: dose 10 mg/kg, route oral; conditions: read-out: BPR
[2] = molecular target: T1, Sodium- and chloride-dependent glycine transporter 1 (Homo sapiens, UniProt P48067); experiment: Inhibition of human GlyT1a after 15 mins
T1 sequence (P48067 whole entry): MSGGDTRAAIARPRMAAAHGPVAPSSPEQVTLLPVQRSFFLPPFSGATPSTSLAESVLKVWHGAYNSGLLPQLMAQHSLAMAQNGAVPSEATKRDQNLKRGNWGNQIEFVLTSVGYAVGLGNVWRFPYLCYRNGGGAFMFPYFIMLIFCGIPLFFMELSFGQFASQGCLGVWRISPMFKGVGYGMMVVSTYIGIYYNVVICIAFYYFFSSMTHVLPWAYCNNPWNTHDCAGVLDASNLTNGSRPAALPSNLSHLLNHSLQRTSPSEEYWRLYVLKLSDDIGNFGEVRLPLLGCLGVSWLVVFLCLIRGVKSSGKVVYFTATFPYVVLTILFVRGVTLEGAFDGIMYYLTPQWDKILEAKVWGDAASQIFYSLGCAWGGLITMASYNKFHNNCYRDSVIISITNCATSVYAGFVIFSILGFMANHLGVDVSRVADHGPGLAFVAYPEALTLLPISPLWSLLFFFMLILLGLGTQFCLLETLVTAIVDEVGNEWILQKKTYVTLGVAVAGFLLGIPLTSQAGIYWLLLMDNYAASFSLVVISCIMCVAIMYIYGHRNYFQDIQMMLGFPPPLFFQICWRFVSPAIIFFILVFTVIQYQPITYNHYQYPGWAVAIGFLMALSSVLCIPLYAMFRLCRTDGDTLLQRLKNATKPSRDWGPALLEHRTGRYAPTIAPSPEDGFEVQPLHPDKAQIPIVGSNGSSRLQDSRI
In short: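 Human GlyT1, hGlyT1a isoform; IC50 taken as the average of at least two measurements.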

[3] = Metabolic stability in rat liver microsomes assessed as compound turnover at 1 uM after 15 mins; format: ADME, Microsome; conditions: read-out: Drug metabolism
In short: (§1)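 Test compound at 1 μM incubated with human or rat liver microsomes (0.5 mg/mL protein) at 37 °C for 15 min; turnover measured.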

[4] = Metabolic stability in human liver microsomes assessed as compound turnover at 1 uM after 15 mins; format: ADME, Microsome; conditions: read-out: Drug metabolism; in short: as §1
Cytochrome P450 2C9 = Cytochrome P450 2C9 (Homo sapiens, UniProt P11712); experiment: Inhibition of CYP2C9; format: ADME
Cytochrome P450 2D6 = Cytochrome P450 2D6 (Homo sapiens, UniProt P10635); experiment: Inhibition of CYP2D6; format: ADME
Cytochrome P450 3A4 = Cytochrome P450 3A4 (Homo sapiens, UniProt P08684); experiment: Inhibition of CYP3A4; format: ADME
Plasma [5] = experiment: Receptor occupancy at Glyt1 in rat plasma at 10 mg/kg, po; format: functional
Brain = experiment: Receptor occupancy at Glyt1 in rat brain at 10 mg/kg, po; format: functional
Mus musculus = organism: Mus musculus; experiment: Binding affinity to mouse P-gp
[6] = Cmax in dog at 1 mg/kg, po and 1 mg/kg, iv; format: ADME, organism-based, Canis lupus familiaris; conditions: in vivo
In short: (§2)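 Dog PK: single 1.0 mg/kg dose given iv and po; oral dosing in 0.5% methocel suspension. Clearance, Vd(ss), half-life, oral bioavailability (F), Cmax (μM) and Tmax derived from the plasma profiles.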

[7] = Oral bioavailability in dog at 1 mg/kg; format: ADME, organism-based, Canis lupus familiaris; conditions: in vivo; in short: as §2
[8] = Clearance in dog at 1 mg/kg, po and 1 mg/kg, iv; format: ADME, organism-based, Canis lupus familiaris; conditions: in vivo; in short: as §2
[9] = Tmax in rat at 1 mg/kg, po and 1 mg/kg, iv; format: ADME, organism-based; conditions: in vivo
In short: (§3)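 Rat PK: 1.0 mg/kg iv and po, oral arm as 0.5% methocel suspension; plasma Cl, Vd(ss), T1/2, F, Cmax (μM) and Tmax determined.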

[10] = Half life in rat at 1 mg/kg, po and 1 mg/kg, iv; format: ADME, organism-based; conditions: in vivo; in short: as §3
[11] = Oral bioavailability in rat at 1 mg/kg; format: ADME, organism-based; conditions: in vivo; in short: as §3
[12] = Clearance in rat at 1 mg/kg, po and 1 mg/kg, iv; format: ADME, organism-based; conditions: in vivo; in short: as §3
[13] = Half life in dog at 1 mg/kg, po and 1 mg/kg, iv; format: ADME, organism-based, Canis lupus familiaris; conditions: in vivo; in short: as §2
[14] = Half life in rhesus monkey at 1 mg/kg, po and 1 mg/kg, iv; format: ADME, organism-based, Macaca mulatta; conditions: in vivo
In short: (§4)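 Rhesus monkey pharmacokinetics after 1.0 mg/kg by both iv and oral routes; reported parameters are Cl, Vd(ss), T1/2, F, Cmax (μM) and Tmax.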

Rattus norvegicus [15] = experiment: Covalent binding in rat at 20 mg/kg, po after 6 hrs; format: ADME, organism-based; set-up: dose 20 mg/kg, route oral; conditions: in vivo
In short: (§5)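 Rats dosed orally at 20 mg/kg; liver and plasma proteins sampled 6 h postdose; covalently bound drug-derived material expressed as pmol equiv/mg protein.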

Rhesus monkey = experiment: Receptor plasma occupancy at Glyt1 in rhesus monkey pons assessed as inhibition of [18F]MK-6577 uptake administered as iv bolus plus infusion by PET imaging; format: functional, Macaca mulatta
In short: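 Rhesus monkeys (~10 kg) sedated with ketamine 10 mg/kg im, induced with propofol 5 mg/kg iv, and maintained on propofol 0.4 mg/kg/min. Compound given iv as bolus plus infusion in EtOH:H2O:PEG400 (10:40:50); ~5 mCi [18F]MK-6577 injected 1 h into the infusion. Dynamic PET scans compared baseline and blockade uptake to derive an occupancy versus plasma concentration curve and plasma Occ50.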

[16] = Cmax in rat at 1 mg/kg, po and 1 mg/kg, iv; format: ADME, organism-based; conditions: in vivo; in short: as §3
Homo sapiens = organism: Homo sapiens; experiment: Binding affinity to human P-gp
[17] = Volume of distribution at steady state in rhesus monkey at 1 mg/kg, po and 1 mg/kg, iv; format: ADME, organism-based, Macaca mulatta; conditions: in vivo, read-out: Vdss; in short: as §4
[18] = Tmax in dog at 1 mg/kg, po and 1 mg/kg, iv; format: ADME, organism-based, Canis lupus familiaris; conditions: in vivo; in short: as §2
Rattus norvegicus [19] = experiment: Inhibition of GlyTl in rat frontal cortex assessed as increase extracellular glycine level after 3 mg/kg, po up to 4 hrs relative to baseline; format: functional; set-up: scale not given: the % may be the effect or the level left
In short: (§6)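 Microdialysis probe placed in rat frontal cortex; extracellular glycine sampled up to 4 h after oral dosing at 3 or 20 mg/kg; peak glycine efflux given as % of basal level, mean ± SEM.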

[20] = Tmax in rhesus monkey at 1 mg/kg, po and 1 mg/kg, iv; format: ADME, organism-based, Macaca mulatta; conditions: in vivo; in short: as §4
[21] = Volume of distribution at steady state in rat at 1 mg/kg, po and 1 mg/kg, iv; format: ADME, organism-based; conditions: in vivo, read-out: Vdss; in short: as §3
[22] = Clearance in rhesus monkey at 1 mg/kg, po and 1 mg/kg, iv; format: ADME, organism-based, Macaca mulatta; conditions: in vivo; in short: as §4
[23] = Oral bioavailability in rhesus monkey at 1 mg/kg; format: ADME, organism-based, Macaca mulatta; conditions: in vivo; in short: as §4
Rattus norvegicus [24] = experiment: Inhibition of GlyTl in rat frontal cortex assessed as increase in extracellular glycine level at 20 mg/kg, po up to 4 hrs relative to baseline; format: functional; set-up: scale not given: the % may be the effect or the level left; in short: as §6
[25] = Cmax in rhesus monkey at 1 mg/kg, po and 1 mg/kg, iv; format: ADME, organism-based, Macaca mulatta; conditions: in vivo; in short: as §4
[26] = Volume of distribution at steady state in dog at 1 mg/kg, po and 1 mg/kg, iv; format: ADME, organism-based, Canis lupus familiaris; conditions: in vivo, read-out: Vdss; in short: as §2
Rattus norvegicus [27] = experiment: Inhibition of PCP-induced cognitive deficit in extra dimensional shift in intra/extra dimensional rat model of executive function at 3 mg/kg, po; format: functional, organism-based; set-up: dose 3 mg/kg
In short: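 Rats given subchronic PCP to impair attentional set shifting, then dosed 3 mg/kg po; all ID/ED discriminations run, with trials to criterion scored for the extra-dimensional shift; significance at p < 0.05 versus PCP and vehicle groups.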

Liver = experiment: Covalent binding affinity at liver protein in rat at 20 mg/kg, po after 6 hrs; format: ADME, organism-based; set-up: dose 20 mg/kg, route oral; conditions: in vivo; in short: as §5
Plasma [28] = experiment: Covalent binding affinity in rat plasma at 20 mg/kg, po after 6 hrs; format: ADME, organism-based; set-up: dose 20 mg/kg, route oral; conditions: in vivo; in short: as §5

Sequence of Cytochrome P450 2C9 (P11712 whole entry): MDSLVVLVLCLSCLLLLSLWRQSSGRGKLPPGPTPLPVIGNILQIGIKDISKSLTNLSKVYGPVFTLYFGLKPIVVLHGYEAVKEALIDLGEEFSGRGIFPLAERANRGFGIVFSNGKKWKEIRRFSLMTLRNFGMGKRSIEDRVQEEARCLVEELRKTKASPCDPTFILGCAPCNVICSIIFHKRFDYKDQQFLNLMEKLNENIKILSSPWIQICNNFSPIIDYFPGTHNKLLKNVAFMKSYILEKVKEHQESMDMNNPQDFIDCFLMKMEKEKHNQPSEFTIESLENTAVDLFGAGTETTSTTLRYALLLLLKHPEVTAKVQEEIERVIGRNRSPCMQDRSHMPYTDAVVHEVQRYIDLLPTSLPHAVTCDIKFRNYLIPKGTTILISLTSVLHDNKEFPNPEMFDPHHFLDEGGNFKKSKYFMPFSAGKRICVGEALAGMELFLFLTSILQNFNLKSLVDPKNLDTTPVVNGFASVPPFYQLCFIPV
Sequence of Cytochrome P450 3A4 (P08684 whole entry): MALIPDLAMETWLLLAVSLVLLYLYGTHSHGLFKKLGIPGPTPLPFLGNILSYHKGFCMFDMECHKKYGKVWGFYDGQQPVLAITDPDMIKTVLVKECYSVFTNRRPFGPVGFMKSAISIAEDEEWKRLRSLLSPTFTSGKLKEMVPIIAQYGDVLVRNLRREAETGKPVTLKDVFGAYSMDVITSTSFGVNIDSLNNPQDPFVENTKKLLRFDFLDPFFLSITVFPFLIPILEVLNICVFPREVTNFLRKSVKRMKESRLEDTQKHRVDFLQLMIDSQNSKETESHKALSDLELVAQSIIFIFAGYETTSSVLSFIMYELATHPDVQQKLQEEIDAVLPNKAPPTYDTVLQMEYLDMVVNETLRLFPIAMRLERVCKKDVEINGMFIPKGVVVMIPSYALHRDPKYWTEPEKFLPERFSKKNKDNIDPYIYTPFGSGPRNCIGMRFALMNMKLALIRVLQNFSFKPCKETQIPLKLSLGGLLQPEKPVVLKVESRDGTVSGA
Sequence of Cytochrome P450 2D6 (P10635 whole entry): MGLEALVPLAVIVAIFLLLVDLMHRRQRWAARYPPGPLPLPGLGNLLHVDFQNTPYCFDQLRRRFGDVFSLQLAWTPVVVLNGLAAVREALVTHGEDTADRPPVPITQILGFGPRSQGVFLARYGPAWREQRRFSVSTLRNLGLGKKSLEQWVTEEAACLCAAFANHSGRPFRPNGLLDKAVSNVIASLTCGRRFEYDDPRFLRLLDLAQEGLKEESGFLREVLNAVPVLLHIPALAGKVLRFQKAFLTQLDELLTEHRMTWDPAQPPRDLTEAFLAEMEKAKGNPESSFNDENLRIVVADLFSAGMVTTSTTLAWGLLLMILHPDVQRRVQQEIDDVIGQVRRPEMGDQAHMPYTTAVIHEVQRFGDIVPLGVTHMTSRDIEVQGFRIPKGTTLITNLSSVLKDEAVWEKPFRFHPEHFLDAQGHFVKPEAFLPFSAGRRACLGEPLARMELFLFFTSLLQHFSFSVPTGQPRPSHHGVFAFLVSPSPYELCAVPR

SMILES: Cn1cc(S(=O)(=O)[C@H]2CC[C@@](CNC(=O)c3ccc(Cl)cc3Cl)(CC3CC3)CC2)nn1
Kp [1]: 0.1

SMILES: CCS(=O)(=O)[C@H]1CC[C@@](CNC(=O)c2ccc(Cl)cc2Cl)(CC2CC2)CC1
pIC50 [2]: 5.88

SMILES: CS(=O)(=O)[C@H]1CC[C@](CNC(=O)c2ccc(Cl)cc2Cl)(CC2CC2)CC1
pIC50 [2]: 5.48

SMILES: Cc1cc(S(=O)(=O)[C@H]2CC[C@@](CNC(=O)c3ccc(Cl)cc3Cl)(CC3CC3)CC2)no1
pIC50 [2]: 8.07
metabolised at 0.25 h, 1 µM [3]: 51%
metabolised at 0.25 h, 1 µM [4]: 35%

SMILES: O=C(NC[C@]1(CC2CC2)CC[C@H](S(=O)(=O)c2c[nH]nn2)CC1)c1ccc(Cl)cc1Cl
pIC50 [2]: 5.52
inhibition (INH) (Cytochrome P450 2C9): Active

SMILES: O=C(NC[C@]1(CC2CC2)CC[C@H](S(=O)(=O)CC2CC2)CC1)c1ccc(Cl)cc1Cl
pIC50 [2]: 7.54
Activity (Mus musculus): inactive
Cmax [6]: 1390 nM
bioavailability [7]: 48%
clearance [8]: 4.9 mL/min/kg
Tmax [9]: 0.8 h
half-life [10]: 2.4 h
bioavailability [11]: 65%
clearance [12]: 36 mL/min/kg
half-life [13]: 10 h
half-life [14]: 1.5 h
PB (Rattus norvegicus [15]): < 25 pmolequiv/mg
Occ50 (Rhesus monkey): 120 nM
Cmax [16]: 140 nM
Activity (Homo sapiens): inactive
metabolised at 0.25 h, 1 µM [3]: 40%
Kp [1]: 2.3
Vd [17]: 2.3 L/kg
Tmax [18]: 1 h
Activity (Rattus norvegicus [19]): 151%
Tmax [20]: 2.7 h
Vd [21]: 4.1 L/kg
clearance [22]: 24 mL/min/kg
bioavailability [23]: 2%
Occ50 (Plasma [5]): 0.35 µM
Activity (Rattus norvegicus [24]): 184%
metabolised at 0.25 h, 1 µM [4]: 35%
Cmax [25]: 40 nM
Vd [26]: 3.1 L/kg
inhibition (Rattus norvegicus [27]): Active

SMILES: CCS(=O)(=O)N1CCC(CNC(=O)c2ccc(Cl)cc2Cl)(CC2CC2)CC1
pIC50 [2]: 7.59
PB (Liver): 153 pmolequiv/mg
Activity (Plasma [28]): 214 pmolequiv/mg

SMILES: O=C(NC[C@]1(CC2CC2)CC[C@H](S(=O)(=O)CC2CCC2)CC1)c1ccc(Cl)cc1Cl
pIC50 [2]: 6.20

More lines, main results first:

pIC50 [2]: 7.54
metabolised at 0.25 h, 1 µM [3]: 40%
metabolised at 0.25 h, 1 µM [4]: 35%
SMILES: Cc1ccc(S(=O)(=O)[C@H]2CC[C@@](CNC(=O)c3ccc(Cl)cc3Cl)(CC3CC3)CC2)nn1

pIC50 [2]: 5.48
SMILES: Cc1nnc(S(=O)(=O)[C@H]2CC[C@@](CNC(=O)c3ccc(Cl)cc3Cl)(CC3CC3)CC2)s1

pIC50 (Cytochrome P450 2D6): < 5.00
Kp [1]: 0.16
pIC50 (Cytochrome P450 3A4): < 5.00
pIC50 (Cytochrome P450 2C9): < 5.00
SMILES: Cn1cc(S(=O)(=O)[C@H]2CC[C@](CNC(=O)c3ccc(Cl)cc3Cl)(CC3CC3)CC2)nn1
Occ50 (Plasma [5]): 1.2 µM
Occ50 (Brain): 0.2 µM

pIC50 [2]: 6.88
SMILES: CCS(=O)(=O)[C@H]1CC[C@](CNC(=O)c2ccc(Cl)cc2Cl)(CC2CC2)CC1

pIC50 [2]: 5.52
pIC50 (Cytochrome P450 2C9): 8.00
SMILES: O=C(NC[C@]1(CC2CC2)CC[C@@H](S(=O)(=O)c2cnn[nH]2)CC1)c1ccc(Cl)cc1Cl

pIC50 [2]: 7.43
metabolised at 0.25 h, 1 µM [3]: 53%
metabolised at 0.25 h, 1 µM [4]: 55%
SMILES: CCCS(=O)(=O)[C@H]1CC[C@](CNC(=O)c2ccc(Cl)cc2Cl)(CC2CC2)CC1

pIC50 [2]: 5.79
SMILES: CCCS(=O)(=O)[C@H]1CC[C@@](CNC(=O)c2ccc(Cl)cc2Cl)(CC2CC2)CC1

pIC50 [2]: 8.14
metabolised at 0.25 h, 1 µM [3]: 41%
metabolised at 0.25 h, 1 µM [4]: 40%
SMILES: Cc1cc(S(=O)(=O)[C@H]2CC[C@](CNC(=O)c3ccc(Cl)cc3Cl)(CC3CC3)CC2)no1

From ChEMBL document CHEMBL2146383, “Identification of an Orally Bioavailable, Potent, and Selective Inhibitor of GlyT1” (ACS Med Chem Lett, 2010)
